# Measured values published in the RNAGym collection of RNA variant scans (doi:10.1126/science.aae0568).
# Fewer inactive variants are shown than the library holds.
# B1: tRNA (parent)
# chain: GUUCCGUUGGCGUAAUGGUAACGCGUCUCCCUCCUAAGGAGAAGACUGCGGGUUCGAGUCCCGUACGGAACG
# Variants of: B1
# Assay: yeast fitness relative to wild type (ratio to wild type); higher = fitter; tRNA-Arg(CCU), competitive growth, 37 C, YPD
# How it was run: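 Changes in genotype frequencies gave Darwinian fitness relative to wild type. Frequencies were read by 100-nucleotide paired-end sequencing of gene amplicons before and after pooled Saccharomyces cerevisiae strains, carrying tRNA-Arg(CCU) gene variants at the native locus, were competed in YPD at 37°C for 24 hours in six replicates. A genotype was kept only with ≥ 100 starting reads, and estimates < 0.5 were set to 0.5.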
row,Variant,yeast fitness
1,C22U A45C,0.75
2,C22U A45U,0.909
3,C22G U35A G58A G67U,≤ 0.5
4,C22U C33U A42U A69C,0.629
5,C22U G44C A70U,0.711
6,C22U C55A A65G C66U,0.585
7,C22U A36C C66A,≤ 0.5
8,C22U C29U C49A,≤ 0.5
9,C22U G41A A65C,≤ 0.5
10,C22G G52A U53A,≤ 0.5
11,C22U U26C A37C G41C,≤ 0.5
12,C22G U59C,0.864
13,C22U A43U C55G C61U,0.659
14,C22U C24U C46U,0.654
15,C22U C24G C61A,0.53
16,C22G U32C U54A G68A,≤ 0.5
17,C22G U53A,0.673
18,C22G U53G,0.503
19,C22U G48A C55A G58C,≤ 0.5
20,C22U C30U U47A C62U,≤ 0.5
21,C22U C33G C60U C62G,0.594
22,C22U A37U G52C C61G C66A,≤ 0.5
23,C22U G48A G56A C60U,≤ 0.5
24,C22U C30U A42G C61A,0.584

row,Variant,yeast fitness
1,C22U C27G C66U A69U,≤ 0.5
2,C22U C27U A37G,0.643
3,C22U G38C G41C A65G,≤ 0.5
4,C22U C24A A43C C55U,≤ 0.5
5,C22U A36G G51C,≤ 0.5
6,C22U C34U C55U,0.586
7,C22U U26A C29U G52C,0.624
8,C22U A42U G51C C62U A70U,0.505
9,C22U C33G C34A A43C C55U,≤ 0.5
10,C22U C31G A43U C49U C60A A70G,≤ 0.5
11,C22U C30A,0.706
12,C22U C30U,0.758
13,C22U C30G,0.515
14,C22U C30U C49G,0.556
15,C22U C29U G41A C62G,≤ 0.5
16,C22G U26C,0.971
17,C22U C33U A43U G52A,≤ 0.5
18,C22U G51C G67A,0.604
19,C22G U47A U54A C61G,≤ 0.5
20,C22U C31U,0.94
21,C22U C31G,0.834
22,C22U G56C A57C C61G,≤ 0.5
23,C22U C30G U54C C62G A65U,≤ 0.5
24,C22G G44C U53A,≤ 0.5

row,Variant,yeast fitness
1,C22U G48A U54C,0.601
2,C22U A40C,0.7
3,C22U A40U,0.642
4,C22U G51C C61G,0.556
5,C22U C30U A37U C46G U64A G67A,≤ 0.5
6,C22U C49G U53A A65G,≤ 0.5
7,C22U G48C G67C,≤ 0.5
8,C22U A40U A57U A69U,≤ 0.5
9,C22G U28A G44A,≤ 0.5
10,C22U C24U U47C,0.705
11,C22G G51C,0.738
12,C22G G51A,0.749
13,C22U C33U C34A G38C,≤ 0.5
14,C22U G48A,0.89
15,C22U C34U C60G A69G,0.58
16,C22G G44C C60U,0.762
17,C22U U28C,0.736
18,C22U U28A C34G G38A G51A,≤ 0.5
19,C22U C24G U35C G56C,≤ 0.5
20,C22U C34G,0.597
21,C22U A57U C66U,0.553
22,C22U G23A,0.591
23,C22U G23C,0.722
24,C22G U53G C55U,≤ 0.5

row,Variant,yeast fitness
1,C22G U54C,0.775
2,C22G U54A,0.591
3,C22U C24G C55U A65G,≤ 0.5
4,C22G G63C G68U,0.52
5,C22U G41A G50A C55G,≤ 0.5
6,C22G U26G C66U,≤ 0.5
7,C22U C24A A43U A57G,≤ 0.5
8,C22U A43C,0.712
9,C22U G52A,0.675
10,C22U C24U C33G C55G,≤ 0.5
11,C22G U47C A65U,0.64
12,C22U U26A C29U A43C G52C U53A,≤ 0.5
13,C22U C31G U35A C49U C66U G67A,≤ 0.5
14,C22U C30A C55G,≤ 0.5
15,C22U C34G G39A C49U,≤ 0.5
16,C22U G52C C55U A65U,≤ 0.5
17,C22U A37G G48C,0.54
18,C22U A45U A69U,0.804
19,C22U A45C G50A,0.698
20,C22U G23C C24A C49U C62U A69C,0.683
21,C22U A36C C55U U59A,≤ 0.5
22,C22G G52C G58C A65U,0.592
23,C22U A36G G51A C66U,0.588
24,C22U C30G A65C C66U,0.62

row,Variant,yeast fitness
1,C22U C31G G51C C62A,≤ 0.5
2,C22U C34G G39A,≤ 0.5
3,C22U C24U A36C A45G G56C,≤ 0.5
4,C22U G38A G67C,≤ 0.5
5,C22U C49U U64A A70U,≤ 0.5
6,C22U C24G C30G G41C,≤ 0.5
7,C22U A42C,0.808
8,C22U A42U,0.749
9,C22U A42G,0.794
10,C22U C29A C34A G41C A45C U47A C55A,≤ 0.5
11,C22U C60U G67A,0.643
12,C22U C60G A70G,≤ 0.5
13,C22U C49G U53A G63C,0.609
14,C22G G50A U59C,≤ 0.5
15,C22U C60U C61A G63C A65U,≤ 0.5
16,C22U C33G G58A C66U,0.595
17,C22U C27U C33A C60U C62G,0.558
18,C22G G52A U64C,0.537
19,C22U A40G A43U C46G C49G C62U U64C,≤ 0.5
20,C22G U32G G48A G52A,≤ 0.5
21,C22U C29G C34G A42U U54C G56A,≤ 0.5
22,C22U C31G C49U,0.552
23,C22U C27U A42U A43U U47C,≤ 0.5
24,C22U C29G A40C A57C,≤ 0.5

row,Variant,yeast fitness
1,C22U G25A A42C C49G U59A A65U,≤ 0.5
2,C22U G25A G41C U54G C61U,≤ 0.5
3,C22U C46G C49G A57G,≤ 0.5
4,C22U U28A A37U C61U,0.552
5,C22U G44A,0.865
6,C22U C46A C61U,≤ 0.5
7,C22U A40G C61U U64G A69U,≤ 0.5
8,C22U G51C A65U,≤ 0.5
9,C22U C27G A40C,0.55
10,C22U A43C U53C C62G,≤ 0.5
11,C22G U47G A65C,≤ 0.5
12,C22U A37U G50C C66U,0.697
13,C22U C61A,0.612
14,C22U C61G,0.586
15,C22U C30U A57C,0.528
16,C22U C29U A37U,≤ 0.5
17,C22U C27U G56A,0.51
18,C22G U32C A42C G48C C55G,≤ 0.5
19,C22G U35A A57G C62A,0.567
20,C22U G52A C55A,0.579
21,C22U A42G A45C C55G,≤ 0.5
22,C22U C27G A57C,≤ 0.5
23,C22U C31G C33A G38A U47A,≤ 0.5
24,C22G G44C,0.942

row,Variant,yeast fitness
1,C22U C31G G56U,0.528
2,C22U C55G C62A,≤ 0.5
3,C22U C30U U47C U54A,≤ 0.5
4,C22U C31G G50A,0.606
5,C22G G50U,0.873
6,C22U C24G,0.583
7,C22U C24U,0.885
8,C22G U35A U47C C55U,≤ 0.5
9,C22U A36C A45C,≤ 0.5
10,C22U C31G A36U,≤ 0.5
11,C22G U35C G50C,≤ 0.5
12,C22U C27U G44C,0.659
13,C22U A37G A45U G52A,0.588
14,C22U G68U,0.845
15,C22U U28C C29G C33A C60A A70C,≤ 0.5
16,C22G G52C G68C,≤ 0.5
17,C22U C30G G52A,0.514
18,C22U G23A C46U,≤ 0.5
19,C22U C33U A42U G52C A57C A65C,≤ 0.5
20,C22G G51A C60U A70U,0.637
21,C22U C31U C60G A70G,≤ 0.5
22,C22G U47A C49U,0.638
23,C22G G56A,1.07
